Source: ChEMBL document CHEMBL3286193, “Discovery of a series of 2,5-diaminopyrimidine covalent irreversible inhibitors of Bruton's tyrosine kinase with in vivo antitumor activity” (J Med Chem, 2014)
Active and inactive are the calls of the source. The calls are words filed in the database; no cut-off is given here.

Legend:
[1] = target: Mitogen-activated protein kinase 14 (Homo sapiens) (UniProt Q16539); experiment: Inhibition of P38-alpha MAPK (unknown origin) at 0.5 uM by [33P]-ATP filter binding assay
Outline: (§1)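 Kinase panel of 18 enzymes; inhibition tested at 0.5 μM. Values are means of duplicates.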

[2] = target: Tyrosine-protein kinase SYK (Homo sapiens) (UniProt P43405); experiment: Inhibition of SYK (unknown origin) at 0.5 uM by [33P]-ATP filter binding assay; outline: as §1
[3] = target: Protein kinase C alpha type (Homo sapiens) (UniProt P17252); experiment: Inhibition of PKC-alpha (unknown origin) at 0.5 uM by [33P]-ATP filter binding assay; outline: as §1
[4] = target: Epidermal growth factor receptor (Homo sapiens, UniProt P00533); experiment: Inhibition of EGFR (unknown origin) after 1 hr by HTRF assay
Chain of Epidermal growth factor receptor (P00533 whole entry): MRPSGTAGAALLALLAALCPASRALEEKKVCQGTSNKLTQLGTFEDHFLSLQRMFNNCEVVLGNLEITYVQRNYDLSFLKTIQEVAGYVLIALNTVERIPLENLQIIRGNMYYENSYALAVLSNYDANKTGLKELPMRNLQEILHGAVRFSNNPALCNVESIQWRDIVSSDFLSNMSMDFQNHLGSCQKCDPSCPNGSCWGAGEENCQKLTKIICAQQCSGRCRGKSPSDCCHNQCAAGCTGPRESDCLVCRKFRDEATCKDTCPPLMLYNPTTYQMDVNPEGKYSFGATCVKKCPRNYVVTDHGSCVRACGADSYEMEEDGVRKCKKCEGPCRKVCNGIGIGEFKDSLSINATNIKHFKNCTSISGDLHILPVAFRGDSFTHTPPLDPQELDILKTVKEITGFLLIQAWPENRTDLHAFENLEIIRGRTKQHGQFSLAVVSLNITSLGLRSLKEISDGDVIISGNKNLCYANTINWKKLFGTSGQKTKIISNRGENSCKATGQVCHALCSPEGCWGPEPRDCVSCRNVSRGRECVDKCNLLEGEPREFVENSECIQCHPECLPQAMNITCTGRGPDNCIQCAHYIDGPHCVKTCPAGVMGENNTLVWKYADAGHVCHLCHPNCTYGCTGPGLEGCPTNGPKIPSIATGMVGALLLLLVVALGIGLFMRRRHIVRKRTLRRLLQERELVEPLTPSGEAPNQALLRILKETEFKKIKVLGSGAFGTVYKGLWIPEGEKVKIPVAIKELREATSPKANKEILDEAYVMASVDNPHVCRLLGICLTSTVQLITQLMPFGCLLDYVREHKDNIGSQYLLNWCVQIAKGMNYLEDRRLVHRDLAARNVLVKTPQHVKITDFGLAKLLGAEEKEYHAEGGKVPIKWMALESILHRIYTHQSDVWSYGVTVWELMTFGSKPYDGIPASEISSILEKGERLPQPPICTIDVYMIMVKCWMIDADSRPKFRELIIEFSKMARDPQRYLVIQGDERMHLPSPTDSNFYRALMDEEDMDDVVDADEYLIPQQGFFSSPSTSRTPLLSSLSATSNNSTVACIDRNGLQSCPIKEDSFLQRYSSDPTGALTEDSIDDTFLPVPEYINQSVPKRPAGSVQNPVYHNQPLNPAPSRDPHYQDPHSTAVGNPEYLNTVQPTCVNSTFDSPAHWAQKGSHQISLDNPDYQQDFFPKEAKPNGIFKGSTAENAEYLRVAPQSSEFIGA
Outline: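 Commercial recombinant kinase, assayed in the HTRF KinEase format following the kit protocol. Enzyme and inhibitor were preincubated for a fixed 10 min before the reaction.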

[5] = target: Receptor tyrosine-protein kinase erbB-4 (Homo sapiens, UniProt Q15303); experiment: Inhibition of HER4 (unknown origin) after 1 hr by HTRF assay
Chain of Receptor tyrosine-protein kinase erbB-4 (Q15303 whole entry): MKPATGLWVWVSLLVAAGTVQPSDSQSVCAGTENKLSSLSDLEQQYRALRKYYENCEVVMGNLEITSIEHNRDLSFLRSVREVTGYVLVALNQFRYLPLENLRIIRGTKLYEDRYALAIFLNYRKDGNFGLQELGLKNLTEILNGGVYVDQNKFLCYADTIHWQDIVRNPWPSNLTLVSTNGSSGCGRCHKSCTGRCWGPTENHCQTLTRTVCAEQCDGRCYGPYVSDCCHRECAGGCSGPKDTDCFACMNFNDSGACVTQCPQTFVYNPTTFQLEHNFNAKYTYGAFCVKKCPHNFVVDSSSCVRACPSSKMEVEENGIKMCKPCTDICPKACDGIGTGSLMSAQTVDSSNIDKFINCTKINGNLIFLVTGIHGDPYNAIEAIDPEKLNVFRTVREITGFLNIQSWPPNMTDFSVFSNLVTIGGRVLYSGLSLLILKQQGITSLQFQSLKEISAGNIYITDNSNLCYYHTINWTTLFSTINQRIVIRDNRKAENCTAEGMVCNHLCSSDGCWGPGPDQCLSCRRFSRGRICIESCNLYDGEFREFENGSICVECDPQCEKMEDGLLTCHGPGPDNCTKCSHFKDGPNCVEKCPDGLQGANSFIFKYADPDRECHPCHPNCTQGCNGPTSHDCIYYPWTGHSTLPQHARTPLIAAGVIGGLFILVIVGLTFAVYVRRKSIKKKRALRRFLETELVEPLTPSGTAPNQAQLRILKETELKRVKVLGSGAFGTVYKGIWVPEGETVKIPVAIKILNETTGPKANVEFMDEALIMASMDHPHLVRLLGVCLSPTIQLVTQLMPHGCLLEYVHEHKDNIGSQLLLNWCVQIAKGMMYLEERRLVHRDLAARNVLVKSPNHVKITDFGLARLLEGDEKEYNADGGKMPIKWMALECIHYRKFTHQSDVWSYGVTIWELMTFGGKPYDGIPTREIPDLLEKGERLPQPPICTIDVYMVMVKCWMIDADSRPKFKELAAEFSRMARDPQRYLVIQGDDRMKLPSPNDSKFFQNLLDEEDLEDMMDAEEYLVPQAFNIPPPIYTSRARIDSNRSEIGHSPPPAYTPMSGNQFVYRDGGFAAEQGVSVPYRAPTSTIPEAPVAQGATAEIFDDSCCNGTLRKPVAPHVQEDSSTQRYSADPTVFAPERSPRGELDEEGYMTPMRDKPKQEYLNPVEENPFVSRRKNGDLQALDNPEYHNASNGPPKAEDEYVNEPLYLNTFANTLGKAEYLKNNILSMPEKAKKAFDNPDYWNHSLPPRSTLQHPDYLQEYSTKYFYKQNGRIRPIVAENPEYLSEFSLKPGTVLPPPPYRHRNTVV
Outline: (§2)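 Recombinant kinases tested by HTRF KinEase protocol. Enzyme preincubated with inhibitor for a fixed 10 min. IC50 values are means of duplicates.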

[6] = target: Tyrosine-protein kinase ITK/TSK (Homo sapiens, UniProt Q08881); experiment: Inhibition of Itk (unknown origin) after 1 hr by HTRF assay; outline: as §2
[7] = target: T1, Tyrosine-protein kinase BTK (Homo sapiens, UniProt Q06187); experiment: Binding affinity to Btk kinase domain (387 to 659) (unknown origin) assessed as compound-protein covalent adduct formation at Cys481 residue at 1:3 protein to compound molar ratio incubated for 3 hrs at 0 degC followed by overnight incubation with trypsin at 37 degC by LC-MS analysis
T1 sequence (Q06187 whole entry, the tested form may be a part): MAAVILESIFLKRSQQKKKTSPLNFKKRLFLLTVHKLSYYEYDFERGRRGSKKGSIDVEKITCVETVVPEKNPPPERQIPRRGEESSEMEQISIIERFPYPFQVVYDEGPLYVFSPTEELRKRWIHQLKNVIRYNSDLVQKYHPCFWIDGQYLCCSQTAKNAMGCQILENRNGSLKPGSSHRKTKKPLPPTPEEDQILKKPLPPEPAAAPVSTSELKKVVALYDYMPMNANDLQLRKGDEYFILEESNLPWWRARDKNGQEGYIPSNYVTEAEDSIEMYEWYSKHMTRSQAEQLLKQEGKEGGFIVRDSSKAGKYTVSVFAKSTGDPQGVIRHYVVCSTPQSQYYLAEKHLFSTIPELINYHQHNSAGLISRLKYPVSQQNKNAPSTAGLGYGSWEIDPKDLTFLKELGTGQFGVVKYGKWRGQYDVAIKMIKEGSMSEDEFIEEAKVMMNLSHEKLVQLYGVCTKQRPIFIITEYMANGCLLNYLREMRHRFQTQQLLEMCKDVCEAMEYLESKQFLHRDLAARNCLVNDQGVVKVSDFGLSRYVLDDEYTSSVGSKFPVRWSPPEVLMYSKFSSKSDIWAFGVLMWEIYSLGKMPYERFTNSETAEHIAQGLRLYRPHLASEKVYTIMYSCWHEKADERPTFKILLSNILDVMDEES
Outline: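 Covalent Btk kinase-domain adduct digested with trypsin. Resulting peptide fragments analyzed by mass spectrometry to locate the modified residue.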

[8] = target: T1, Tyrosine-protein kinase BTK; experiment: Irreversible inhibition of Btk phosphorylation at Tyr551 in human Ramos cells at 1 uM incubated for 1 hr followed by compound washout with fresh media measured after 2 hrs by Western blot analysis; format: cell-based
Outline: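 Ramos cells (5 × 10⁵) seeded overnight, treated with compound 1 h, then washed out with fresh media for 2 h. Cells stimulated with goat anti-human IgM for 3−5 min, lysed by boiling in SDS buffer, and Btk Tyr551 phosphorylation assessed by Western blot.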

MM1R = experiment: Cytotoxicity against human MM1R cells assessed as growth inhibition at 1 to 10 uM after 72 hrs by CellTiter-Glo luminescent cell viability assay; format: functional, cell-based
RL = experiment: Cytotoxicity against human RL cells assessed as growth inhibition at 1 to 10 uM after 72 hrs by CellTiter-Glo luminescent cell viability assay; format: functional, cell-based
SU-DHL10 = experiment: Cytotoxicity against human SU-DHL10 cells assessed as growth inhibition at 1 to 10 uM after 72 hrs by CellTiter-Glo luminescent cell viability assay; format: functional, cell-based
WSU-DLCL2 = experiment: Cytotoxicity against human WSU-DLCL2 cells assessed as growth inhibition at 1 to 10 uM after 72 hrs by CellTiter-Glo luminescent cell viability assay; format: functional, cell-based
[9] = Cytotoxicity against human DOHH2 cells assessed as growth inhibition after 72 hrs by CellTiter-Glo luminescent cell viability assay; format: functional, DOHH-2; conditions: Homo sapiens, DOHH-2, 72 h
Outline: (§3)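 Lymphoma cells seeded at 5000 cells/well, incubated 24 h, then exposed to compounds for 72 h. Viability read by CellTiter-Glo luminescence. GI50 from dose−response curves, mean of two or three independent experiments in triplicate.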

[10] = Cytotoxicity against human Pfeiffer cells assessed as growth inhibition after 72 hrs by CellTiter-Glo luminescent cell viability assay; format: functional; conditions: Homo sapiens, Pfeiffer, 72 h; outline: as §3
[11] = Cytotoxicity against human SU-DHL6 cells assessed as growth inhibition after 72 hrs by CellTiter-Glo luminescent cell viability assay; format: functional, SU-DHL-6; conditions: Homo sapiens, SU-DHL-6, 72 h; outline: as §3
WSU-NHL = experiment: Cytotoxicity against human WSU-NHL cells assessed as growth inhibition after 72 hrs by CellTiter-Glo luminescent cell viability assay; format: functional; outline: as §3
[12] = Stability of the compound in FaSSIF assessed as compound remaining at 1 uM measured at 24 hrs by LC-MS analysis; format: ADME; conditions: read-out: Stability
Outline: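 Compound solutions in FaSSIF shaken at 350 rpm at 37 °C. Samples taken at 2, 6, 10 and 24 h and quantified by LC−MS as % remaining.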

[13] = Half life in mouse liver microsomes by LC-MS/MS analysis; format: ADME
Outline: (§4)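 Liver microsomes incubated with compound and NADPH at 37 °C. Samples taken at several time points, centrifuged, and supernatants analyzed by LC−MS/MS. t1/2 and CL calculated by first-order kinetics. Testosterone, propranolol and clozapine served as positive controls.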

[14] = Clearance in mouse liver microsomes by LC-MS/MS analysis; format: ADME; conditions: read-out: CLH; outline: as §4
[15] = Half life in ICR mouse at 1 mg/kg, iv by LC-MS analysis; format: ADME, organism-based; parameters: dose 1 mg/kg, route intravenous; conditions: in vivo
Outline: (§5)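 ICR mice (n = 3) given a single intravenous injection at 1 mg/kg. Blood sampled at various time points and analyzed by LC−MS to derive t1/2, CL and Vss.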

[16] = Clearance in ICR mouse at 1 mg/kg, iv by LC-MS analysis; format: ADME, organism-based; parameters: dose 1 mg/kg, route intravenous; conditions: in vivo; outline: as §5
[17] = Plasma concentration in CB17 SCID mouse xenografted with human DOHH2 cells at 10 mg/kg, iv qd administered for 14 days measured at 2 hrs post last dose; format: ADME, organism-based, DOHH-2; parameters: dose 10 mg/kg, route intravenous
Outline: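 Female CB17/SCID mice were given 5 × 10⁶ DoHH2 cells subcutaneously. When tumours averaged ~167 mm³, mice were randomised into four groups (n = 6/group). Dosing was by tail-vein injection once daily for 14 consecutive days. Plasma compound levels were determined at 2 and 24 h after the final dose.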

[18] = Plasma concentration in CB17 SCID mouse xenografted with human DOHH2 cells at 20 mg/kg, iv qd administered for 14 days measured at 2 hrs post last dose; format: ADME, organism-based, DOHH-2; parameters: dose 20 mg/kg, route intravenous
Outline: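 Same DoHH2 xenograft study in female CB17/SCID mice, tail-vein dosing once daily for 14 days. Plasma compound concentrations determined at 2 and 24 h after the last administration.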

Mus musculus = experiment: Toxicity in CB17 SCID mouse xenografted with human DOHH2 cells assessed as body weight fluctuations at 20 mg/kg, iv qd administered for 14 days measured over 14 days of compound treatment; format: organism-based, DOHH-2; parameters: dose 20 mg/kg, route intravenous; conditions: in vivo, 336 h
Outline: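 DoHH2 subcutaneous xenograft in female CB17/SCID mice (5 × 10⁶ cells; dosing from ~167 mm³ mean tumor volume; n = 6/group). Daily tail-vein dosing for 14 consecutive days. Body weights followed over time across the study.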

[19] = target: Tyrosine-protein kinase CSK (Homo sapiens) (UniProt P41240); experiment: Inhibition of CSK (unknown origin) at 0.5 uM by [33P]-ATP filter binding assay; outline: as §1
Chain of Tyrosine-protein kinase CSK (Homo sapiens) (P41240 2-450 limits assumed): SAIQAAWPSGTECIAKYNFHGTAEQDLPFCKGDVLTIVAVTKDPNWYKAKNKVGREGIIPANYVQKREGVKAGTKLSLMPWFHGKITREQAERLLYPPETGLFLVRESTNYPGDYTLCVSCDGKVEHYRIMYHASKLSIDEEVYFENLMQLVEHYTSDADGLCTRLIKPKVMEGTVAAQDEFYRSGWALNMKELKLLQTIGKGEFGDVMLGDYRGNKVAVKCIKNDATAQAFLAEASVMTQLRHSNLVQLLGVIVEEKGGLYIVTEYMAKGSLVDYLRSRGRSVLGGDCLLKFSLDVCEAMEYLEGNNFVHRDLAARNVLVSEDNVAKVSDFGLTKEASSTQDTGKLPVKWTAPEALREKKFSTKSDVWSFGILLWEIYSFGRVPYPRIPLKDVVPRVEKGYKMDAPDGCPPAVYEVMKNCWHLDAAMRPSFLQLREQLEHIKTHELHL

[20] = target: Tyrosine-protein kinase ABL1 (Homo sapiens) (UniProt P00519); experiment: Inhibition of ABL (unknown origin) at 0.5 uM by [33P]-ATP filter binding assay; outline: as §1
[21] = target: Tyrosine-protein kinase Lck (Homo sapiens) (UniProt P06239); experiment: Inhibition of Lck (unknown origin) at 0.5 uM by [33P]-ATP filter binding assay; outline: as §1
Chain of Tyrosine-protein kinase Lck (Homo sapiens) (P06239 2-509 limits assumed): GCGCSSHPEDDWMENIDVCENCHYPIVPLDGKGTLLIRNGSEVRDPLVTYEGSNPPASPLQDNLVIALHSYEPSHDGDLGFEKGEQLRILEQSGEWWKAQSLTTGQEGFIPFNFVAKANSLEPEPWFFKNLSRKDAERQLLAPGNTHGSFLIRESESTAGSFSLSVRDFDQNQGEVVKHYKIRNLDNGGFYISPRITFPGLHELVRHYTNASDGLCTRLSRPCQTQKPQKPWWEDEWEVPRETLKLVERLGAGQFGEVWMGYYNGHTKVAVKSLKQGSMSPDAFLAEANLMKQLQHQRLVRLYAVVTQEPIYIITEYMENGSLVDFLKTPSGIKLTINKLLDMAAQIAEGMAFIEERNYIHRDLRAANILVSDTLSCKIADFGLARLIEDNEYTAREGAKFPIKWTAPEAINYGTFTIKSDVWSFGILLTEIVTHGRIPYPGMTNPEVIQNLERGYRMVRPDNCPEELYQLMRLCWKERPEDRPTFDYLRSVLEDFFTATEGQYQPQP

Q: Which results are given for C=CC(=O)Nc1cccc(Nc2ncc(NC(=O)c3cc(NC(=O)c4cccc(C(F)(F)F)c4)ccc3C)cn2)c1?
A: inhibition [1]: Active; inhibition [2]: inactive; inhibition [3]: inactive; IC50 [4]: 11 nM; IC50 [5]: 5.5 nM; IC50 [6]: > 30000 nM; Activity [7]: Active; inhibition [8]: Active; growth inhibition (GI) (MM1R): Active; growth inhibition (GI) (RL): Active; growth inhibition (GI) (SU-DHL10): Active; growth inhibition (GI) (WSU-DLCL2): Active; GI50 [9]: 73 nM; GI50 [10]: 8 nM; GI50 [11]: 38 nM; GI50 (WSU-NHL): 31 nM; remaining at 24 h, 1 µM [12]: 94%; half-life [13]: 0.64 h; microsomal CLint [14]: 25.7 µL/min/mg; half-life [15]: 2.8 h; clearance [16]: 6.85 mL/min/kg; concentration at 2 h [17]: 378 ng/mL; concentration at 2 h [18]: 2100 ng/mL; Activity (Mus musculus): Non-toxic; inhibition [19]: Active; inhibition [20]: Active; inhibition [21]: Active
